According to ChEMBL document CHEMBL4270609, “Purple acid phosphatase inhibitors as leads for osteoporosis chemotherapeutics” (Eur J Med Chem, 2018):
Calls of active or inactive are those of the source. The calls are words filed in the database; no cut-off is given here.

Assays:
[1] = biological target: T1, Tartrate-resistant acid phosphatase type 5 (Sus scrofa) (UniProt P09889); experiment: Competitive inhibition of pig purple acid phosphatase Fe(3)Fe(2) state assessed as enzyme-inhibitor complex using pNPP as substrate by UV/Vis spectrophotometric method
T1 sequence (whole entry): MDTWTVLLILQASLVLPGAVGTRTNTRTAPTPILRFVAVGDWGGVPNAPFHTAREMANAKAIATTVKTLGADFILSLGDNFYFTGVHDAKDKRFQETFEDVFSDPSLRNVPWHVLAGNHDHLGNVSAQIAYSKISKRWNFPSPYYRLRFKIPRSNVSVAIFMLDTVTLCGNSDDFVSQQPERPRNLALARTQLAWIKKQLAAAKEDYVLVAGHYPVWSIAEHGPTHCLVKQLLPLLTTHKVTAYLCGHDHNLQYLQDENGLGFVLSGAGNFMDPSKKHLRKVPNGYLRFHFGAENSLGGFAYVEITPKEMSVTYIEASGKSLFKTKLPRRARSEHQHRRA
How it was run: (§1)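 Pig PAP was from sow uterine fluid and pre-reduced to Fe(III)Fe(II) with 0.77 mM β-mercaptoethanol (10 min, 37 °C); rkbPAP was purified from red kidney beans. Assays ran at 25 °C, pH 4.9 (0.1 M acetate, 25% DMSO) with 12 nM enzyme, pNPP 1–12.5 mM and inhibitor 50–300 μM. p-Nitrophenol was read at 405 nm. Kic and Kiuc came from non-linear fit to the general inhibition equation.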

[2] = biological target: T2, Fe(3+)-Zn(2+) purple acid phosphatase (Phaseolus vulgaris) (UniProt P80366); experiment: Competitive inhibition of red kidney bean purple acid phosphatase Fe(3)Fe(2) state assessed as enzyme-inhibitor complex using pNPP as substrate by UV/Vis spectrophotometric method; how it was run: as §1
T2 sequence (whole entry): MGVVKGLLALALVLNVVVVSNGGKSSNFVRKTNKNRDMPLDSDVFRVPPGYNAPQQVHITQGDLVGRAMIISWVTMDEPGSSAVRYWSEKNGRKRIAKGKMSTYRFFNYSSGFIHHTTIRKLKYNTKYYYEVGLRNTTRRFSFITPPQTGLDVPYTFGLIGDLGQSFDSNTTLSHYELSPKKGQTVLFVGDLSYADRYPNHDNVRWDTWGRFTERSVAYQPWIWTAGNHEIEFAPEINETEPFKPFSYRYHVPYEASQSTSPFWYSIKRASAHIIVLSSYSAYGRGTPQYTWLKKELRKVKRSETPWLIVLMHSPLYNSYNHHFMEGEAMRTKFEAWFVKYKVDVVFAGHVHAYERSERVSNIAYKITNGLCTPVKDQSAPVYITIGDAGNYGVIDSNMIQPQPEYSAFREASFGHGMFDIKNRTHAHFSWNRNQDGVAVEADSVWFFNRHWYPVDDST

[3] = biological target: T1, Tartrate-resistant acid phosphatase type 5 (Sus scrofa); experiment: Inhibition of pig purple acid phosphatase Fe(3)Fe(2) state assessed as enzyme-inhibitor complex at 100 uM using pNPP as substrate by UV/Vis spectrophotometric method
How it was run: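 Used 5 mM pNPP substrate and 12 nM enzyme in 0.1 M acetate pH 4.9 with 25% DMSO at 25 °C. p-Nitrophenol formation was followed at 405 nm; result expressed as percentage inhibition.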

[4] = biological target: T1, Tartrate-resistant acid phosphatase type 5 (Sus scrofa); experiment: Uncompetitive inhibition of pig purple acid phosphatase Fe(3)Fe(2) state assessed as enzyme-substrate-inhibitor complex using pNPP as substrate by UV/Vis spectrophotometric method; how it was run: as §1
[5] = biological target: T2, Fe(3+)-Zn(2+) purple acid phosphatase (Phaseolus vulgaris); experiment: Uncompetitive inhibition of red kidney bean purple acid phosphatase Fe(3)Fe(2) state assessed as enzyme-substrate-inhibitor complex using pNPP as substrate by UV/Vis spectrophotometric method; how it was run: as §1

Row | Structure (SMILES) | Kic [1] [µM] | Kic [2] [µM] | inhibition [3] | other results
1 | O=C(O)c1csc(-c2ccccc2)n1 | 190 |  |  | 
2 | Cc1ccc(-c2nc(C(=O)O)cs2)cc1 | 42 | 340 |  | 
3 | O=C(O)[C@@H]1CSC(c2ccco2)N1 (some centres not stated) |  |  | inactive | 
4 | O=C(O)[C@@H]1CSC(c2cccc3ccccc23)N1 (some centres not stated) |  |  | inactive | 
5 | O=C(O)[C@@H]1CSC(c2c(O)ccc3ccccc23)N1 (some centres not stated) |  |  | inactive | 
6 | Cc1ccc(C2N[C@H](C(=O)O)CS2)cc1 (some centres not stated) |  |  | inactive | 
7 | O=C(O)[C@@H]1CSC(c2ccccc2)N1 (some centres not stated) |  |  | inactive | 
8 | O=C(O)c1csc(-c2cccc3ccccc23)n1 | 33 | 185 |  | Kiuc [4]: 110 µM
9 | O=C(O)c1csc(-c2ccccc2Cl)n1 | 630 | 920 |  | Kiuc [4]: 350 µM
10 | COc1ccc(-c2nc(C(=O)O)cs2)cc1 | 120 | 400 |  | Kiuc [5]: 770 µM
11 | COc1ccc(C2N[C@H](C(=O)O)CS2)cc1 (some centres not stated) |  |  | inactive | 
12 | O=C(O)[C@@H]1CSC(c2ccccc2O)N1 (some centres not stated) |  |  | inactive | 
13 | O=C(O)[C@@H]1CSC(c2ccc(O)cc2)N1 (some centres not stated) |  |  | inactive | 
14 | O=C(O)c1csc(-c2ccc(Cl)cc2)n1 | 49 | 530 |  | 
